From ChEMBL document CHEMBL2034918, “Synthesis and cytotoxic activity of new acridine-thiazolidine derivatives” (Bioorg Med Chem, 2012)
Activity calls are given as the source filed them. No cut-off for these calls is given here.

What was measured:
PC-3 [1] = experiment: Cytotoxicity against human PC3 cells after 24 hrs by MTT assay; format: functional, cell-based; conditions: PC-3, 24 h
LNCaP = experiment: Cytotoxicity against human LNCAP cells after 24 hrs by MTT assay; format: functional, cell-based
Nucleic Acid [2] = experiment: Binding affinity to calf thymus dsDNA in biosensor assessed as oxidation of exposed bases at 10^-4 M by differential pulse voltametry; format: nucleic-acid assay; conditions: Bos taurus
How it was run: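 Glassy carbon electrode polished with alumina, then pretreated by five cyclic scans 0 to +1.4 V in acetate buffer pH 4.5. Electrode coated with a dsDNA gel layer, then 20 µL of 10⁻⁴ M ethanolic compound added with drying. DPV in acetate buffer from 0 to 1.4 V: pulse amplitude 50 mV, pulse width 70 ms, step 2 mV, scan rate 5 mV/s, 25 °C. An untreated dsDNA electrode served as blank.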

OVCAR-8 = experiment: Antiproliferative activity against human OVCAR8 cells after 72 hrs by MTT assay; format: functional, cell-based; conditions: OVCAR-8, 72 h
How it was run: (§1)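 Cancer lines kept in RPMI-1640 with 10% foetal bovine serum, 2 mM glutamine, penicillin/streptomycin, 37 °C, 5% CO₂. Seeded at 0.7 × 10⁵ cells/well (adherent) or 0.3 × 10⁶ cells/mL (suspension). After 24 h, compounds in DMSO added at 0.048–25 µg/mL for 72 h. Medium then replaced with 0.5 mg/mL MTT for 3 h. Formazan dissolved in DMSO, absorbance read at 595 nm.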

[3] = Haemolysis in mouse erythrocytes at 200 ug/mL after 30 mins by spectrophotometry; format: ADME, cell-based; conditions: erythrocyte, 0.5 h
How it was run: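 Mouse erythrocytes used as a 2% suspension in 0.85% NaCl with 10 mM CaCl₂. Compounds tested across 1.5–200 µg/mL with 1% Triton X-100 as positive control. Incubated 30 min at room temperature, then centrifuged. Released haemoglobin in the supernatant measured at 540 nm.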

CCRF-CEM = experiment: Antiproliferative activity against human CEM cells after 72 hrs by MTT assay; format: functional, cell-based; how it was run: as §1
SW-620 = experiment: Antiproliferative activity against human SW620 cells after 72 hrs by MTT assay; format: functional, cell-based; conditions: SW-620, 72 h; how it was run: as §1
HL-60 = experiment: Antiproliferative activity against human HL60 cells after 72 hrs by MTT assay; format: functional, cell-based; conditions: HL-60, 72 h; how it was run: as §1
MDA-MB-435 = experiment: Antiproliferative activity against human MDA-MB-435 cells after 72 hrs by MTT assay; format: functional, cell-based; conditions: MDA-MB-435, 72 h; how it was run: as §1
PBMC = experiment: Cytotoxicity against human PBMC after 72 hrs by alamar blue assay; format: cell-based
How it was run: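 PBMC isolated from heparinised blood of healthy non-smoking donors by Ficoll-Hypaque density gradient. Cultured in RPMI-1640 with 20% FBS, glutamine, antibiotics and 2% phytohaemagglutinin at 37 °C, 5% CO₂. Plated at 3 × 10⁵ cells/mL; compounds in DMSO added at 0.048–25 µg/mL after 24 h, 72 h exposure. Alamar blue (resazurin) added 24 h before the end; absorbance read at 570 and 595 nm. IC50 by nonlinear regression.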

HCT-8 = experiment: Antiproliferative activity against human HCT8 cells after 72 hrs by MTT assay; format: functional, cell-based; conditions: HCT-8, 72 h; how it was run: as §1
HCT-15 = experiment: Antiproliferative activity against human HCT15 cells after 72 hrs by MTT assay; format: functional, cell-based; conditions: HCT-15, 72 h; how it was run: as §1
UACC-62 = experiment: Antiproliferative activity against human UACC62 cells after 72 hrs by MTT assay; format: functional, cell-based; conditions: UACC-62, 72 h; how it was run: as §1
Nucleic Acid [4] = experiment: Binding affinity to calf thymus ssDNA in solution assessed as oxidation of exposed bases at 10^-4 M by differential pulse voltametry; format: nucleic-acid assay; conditions: Bos taurus
How it was run: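 ssDNA made by dissolving dsDNA (3.0 mg/mL) in 1 M HCl with heating for 1 h. Compound was incorporated into a carbon paste electrode; blank paste contained ethanol only. DPV at pH 4.5 in ssDNA solution (1.0 × 10⁻⁴ M): equilibration 5 s, step 2 mV, pulse amplitude 50 mV, scan rate 5 mV/s.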

PC-3 [5] = experiment: Antiproliferative activity against human PC3 cells after 72 hrs by MTT assay; format: functional, cell-based; conditions: PC-3, 72 h; how it was run: as §1
V79 [6] = experiment: Selectivity ratio of IC50 for chinese hamster V79 cells to IC50 for human SF295 cells
K562 = experiment: Antiproliferative activity against human K562 cells after 72 hrs by MTT assay; format: functional, cell-based; conditions: K562, 72 h; how it was run: as §1
SF-295 = experiment: Antiproliferative activity against human SF295 cells after 72 hrs by MTT assay; format: functional, cell-based; conditions: SF-295, 72 h; how it was run: as §1
COLO 205 = experiment: Antiproliferative activity against human COLO205 cells after 72 hrs by MTT assay; format: functional, cell-based; conditions: COLO 205, 72 h; how it was run: as §1
V79 [7] = experiment: Cytotoxicity against chinese hamster V79 cells after 72 hrs by MTT assay; format: cell-based; conditions: Cricetulus griseus, V79, 72 h
How it was run: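 V79 Chinese hamster lung fibroblasts grown in MEM with Earle's salts, 10% foetal bovine serum, 2 mM glutamine, penicillin/streptomycin, 37 °C, 5% CO₂. Seeded at 0.7 × 10⁵ cells/well. Compounds in DMSO added at 0.048–25 µg/mL after 24 h and left 72 h. MTT 0.5 mg/mL for 3 h, formazan in DMSO read at 595 nm. IC50 by nonlinear regression, two experiments in duplicate.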

MX1 = experiment: Antiproliferative activity against human MX1 cells after 72 hrs by MTT assay; format: functional, cell-based; conditions: MX1, 72 h; how it was run: as §1
MDA-MB-231 = experiment: Antiproliferative activity against human MDA-MB-231 cells after 72 hrs by MTT assay; format: functional, cell-based; conditions: MDA-MB-231, 72 h; how it was run: as §1
DU-145 = experiment: Antiproliferative activity against human DU145 cells after 72 hrs by MTT assay; format: functional, cell-based; conditions: DU-145, 72 h; how it was run: as §1
Hs-578T = experiment: Antiproliferative activity against human Hs578T cells after 72 hrs by MTT assay; format: functional, cell-based; how it was run: as §1

Row | Compound | IC50 (PC-3 [1]) | IC50 (LNCaP) | Activity (Nucleic Acid [2]) | IC50 (OVCAR-8) | Activity [3] | IC50 (CCRF-CEM) | IC50 (SW-620) | IC50 (HL-60) | IC50 (MDA-MB-435) | IC50 (PBMC) | IC50 (HCT-8) | IC50 (HCT-15) | IC50 (UACC-62) | Activity (Nucleic Acid [4]) | IC50 (PC-3 [5]) | Ratio IC50 (V79 [6]) | IC50 (K562) | IC50 (SF-295) | IC50 (COLO 205) | IC50 (V79 [7]) | other results
1 | Cc1c(C)c2c(c(C)c1O)CCC(C)(COc1ccc(/C=C3/SC(=O)NC3=O)cc1)O2 (centres undefined) | 20 µM | 14 µM |  |  |  |  |  |  |  |  |  |  |  |  |  |  |  |  |  |  | 
2 | Cc1c(C)c2c(c(C)c1O)CCC(C)(COc1ccc(CC3SC(=O)NC3=O)cc1)O2 (centres undefined) [TROGLITAZONE] | 30 µM | 22 µM |  |  |  |  |  |  |  |  |  |  |  |  |  |  |  |  |  |  | 
3 | O=C1SC(=Cc2c3ccccc3nc3ccccc23)C(=O)N1Cc1ccc(Br)cc1 (mixture of isomers) |  |  | Active | 37.2 µM | Non-toxic | > 52.6 µM | 35.5 µM | > 52.6 µM | 25.9 µM | > 52.6 µM | 11.2 µM | 19.8 µM | 50.7 µM | Active | 8.6 µM | 3.1 | > 52.6 µM | 7.2 µM | > 52.6 µM | 22.6 µM | 
4 | Cc1ccc(CN2C(=O)S/C(=C\c3c4ccccc4nc4ccccc34)C2=O)cc1 |  |  | Active | 19.7 µM | Non-toxic | > 60.9 µM | 26.8 µM | > 60.9 µM | 15.6 µM | > 60.9 µM | 7.4 µM | 29.2 µM | 21.1 µM | Active | 17.7 µM | 3.7 | > 60.9 µM | 7.8 µM | 46.4 µM | 28.5 µM | IC50 (MX1): > 60.9 µM; IC50 (MDA-MB-231): > 60.9 µM; IC50 (DU-145): > 60.9 µM; IC50 (Hs-578T): > 60.9 µM
